Results reported in ChEMBL document CHEMBL1129970, “Biologically active conformer of the effector region of human C5a and modulatory effects of N-terminal receptor binding determinants on activity” (J Med Chem, 1997).
Peptide text beside a SMILES is read from it.

How the values were obtained:
[1] = organism: Homo sapiens; assay: Relative potency of peptide for human fetal artery was determined; type: functional
Summary of the method: (§1)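 Human fetal artery smooth muscle contraction; full dose–response curves for recombinant human C5a or each peptide in the same tissue preparation. EC50 is the concentration giving 50% of the maximal response, read relative to the C5a maximum. pD2 = −log EC50 (M), averaged per peptide ± SE. Log potency ratio pD2(C5a) − pD2(peptide) is computed within each experiment. Relative potency = antilog(−Δ) × 100.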

[2] = organism: Homo sapiens; assay: Spasmogenic activity was measured by the ability to induce smooth muscle contraction in human fetal artery; type: functional, Muscle tissue; summary of the method: as §1
[3] = organism: Homo sapiens; assay: Tested for the ability to stimulate beta-glucuronidase release from human polymorphonuclear cells (PMN) (n=4); type: functional
Summary of the method: (§2)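 Human PMNs pretreated with cytochalasin B (5 μg/mL, 10 min, 37 °C), then 10⁶ cells stimulated for 60 min at 37 °C. β-Glucuronidase in the supernatant is assayed with 0.01 M p-nitrophenyl β-D-glucuronide (0.1 M acetate, pH 4, 18 h) in triplicate. Reaction stopped with glycine pH 10 and read at 415 nm. pD2 is taken from dose–response curves against the C5a EC50. Efficacy is given relative to C5a maximum (100%).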

[4] = organism: Homo sapiens; assay: Log potency ratio [pD2(C5a)-pD2(peptide)] was determined in human polymorphonuclear cells (PMN) (n=4); type: functional; summary of the method: as §2
[5] = organism: Homo sapiens; assay: Relative potency of peptide to stimulate beta-glucuronidase release from human polymorphonuclear cells (PMN) (n=4); type: functional; summary of the method: as §2
[6] = organism: Homo sapiens; assay: Maximum efficacy relative to C5a (100%) for human polymorphonuclear cells (PMN) was determined (n=4); type: functional; summary of the method: as §2
[7] = Selectivity of peptide was determined from antilog[pD2(fetal artery)-pD2 (PMN enzyme release)] (n=7); type: functional
Summary of the method: (§3)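 Selectivity = antilog[pD2(fetal artery) − pD2(PMN β-glucuronidase release)]. pD2 values come from full dose–response curves in each assay, each generated alongside C5a.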

[8] = organism: Homo sapiens; assay: Log potency ratio [pD2(C5a)-pD2(peptide)] was determined in human fetal artery; type: functional; summary of the method: as §1
[9] = Selectivity of peptide was determined from antilog[pD2(fetal artery)-pD2 (PMN enzyme release)] (n=8); type: functional; summary of the method: as §3
[10] = organism: Homo sapiens; assay: Tested for the ability to stimulate beta-glucuronidase release from human polymorphonuclear cells (PMN) (n=3); type: functional; summary of the method: as §2
[11] = organism: Homo sapiens; assay: Log potency ratio [pD2(C5a)-pD2(peptide)] was determined in human polymorphonuclear cells (PMN) (n=3); type: functional; summary of the method: as §2
[12] = organism: Homo sapiens; assay: Relative potency of peptide to stimulate beta-glucuronidase release from human polymorphonuclear cells (PMN) (n=3); type: functional; summary of the method: as §2
[13] = organism: Homo sapiens; assay: Maximum efficacy relative to C5a (100%) for human polymorphonuclear cells (PMN) was determined (n=3); type: functional; summary of the method: as §2
[14] = Selectivity of peptide was determined from antilog[pD2(fetal artery)-pD2 (PMN enzyme release)] (n=12); type: functional; summary of the method: as §3
[15] = organism: Homo sapiens; assay: Effective concentration to induce smooth muscle contraction in human fetal artery; type: functional; details: Muscle tissue; summary of the method: as §1
[16] = organism: Homo sapiens; assay: Selectivity of peptide was determined from antilog [pD2(fetal artery)-pD2 (PMN enzyme release)] (n=28); type: functional; summary of the method: as §3
[17] = organism: Homo sapiens; assay: Log potency ratio [pD2(C5a)-pD2(peptide)] was determined in human polymorphonuclear cells (PMN) (n=6); type: functional; summary of the method: as §2
[18] = organism: Homo sapiens; assay: Relative potency of peptide to stimulate beta-glucuronidase release from human polymorphonuclear cells (PMN) (n=6); type: functional; summary of the method: as §2
[19] = organism: Homo sapiens; assay: Tested for inhibition of binding of [125I]C5a to intact human polymorphonuclear cells (PMN) (n=3); type: functional
Summary of the method: (§4)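 Competition binding on freshly isolated intact human PMNs (0.25 × 10⁶) with 20 pM [¹²⁵I]C5a plus unlabeled C5a or peptide. Buffer is 50 mM HEPES, 1 mM CaCl₂, 5 mM MgCl₂, 0.5% BSA. Incubation 60 min at 4 °C, then filtration, ice-cold washes and gamma counting, triplicates. Nonspecific binding defined with 1 mM peptide or 100 nM C5a. Relative affinity = antilog[−(log IC50 C5a − log IC50 peptide)] × 100. The potency/binding ratio is EC50 divided by the binding IC50.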

[20] = organism: Homo sapiens; assay: Log potency ratio [log IC50(C5a)-log IC50(peptide)] was determined in human polymorphonuclear cells (PMN) (n=3); type: functional; summary of the method: as §4
[21] = organism: Homo sapiens; assay: Effective concentration to stimulate beta-glucuronidase release from human polymorphonuclear cells (PMN) (n=6); type: functional; summary of the method: as §2
[22] = organism: Homo sapiens; assay: Tested for the ability to stimulate beta-glucuronidase release from human polymorphonuclear cells (PMN) (n=6); type: functional; summary of the method: as §2
[23] = organism: Homo sapiens; assay: Relative affinity for PMN receptor (n=3); type: functional; summary of the method: as §4
[24] = organism: Homo sapiens; assay: Maximum efficacy relative to C5a (100%) for human polymorphonuclear cells (PMN) was determined (n=6); type: functional; summary of the method: as §2
[25] = organism: Homo sapiens; assay: (§5) Ratio of concentration agonist potency (EC50) to concentration inhibiting [125I]C5a binding (n=3); type: functional; summary of the method: as §4
[26] = organism: Homo sapiens; assay: Log potency ratio [pD2(C5a)-pD2(peptide)] was determined in human polymorphonuclear cells (PMN) (n=5); type: functional; summary of the method: as §2
[27] = organism: Homo sapiens; assay: Relative potency of peptide to stimulate beta-glucuronidase release from human polymorphonuclear cells (PMN) (n=5); type: functional; summary of the method: as §2
[28] = organism: Homo sapiens; assay: Tested for inhibition of binding of [125I]-C5a to intact human polymorphonuclear cells (PMN) (n=3); type: functional; summary of the method: as §4
[29] = organism: Homo sapiens; assay: Tested for the ability to stimulate beta-glucuronidase release from human polymorphonuclear cells (PMN) (n=5); type: functional; summary of the method: as §2
[30] = organism: Homo sapiens; assay: Maximum efficacy relative to C5a (100%) for human polymorphonuclear cells (PMN) was determined (n=5); type: functional; summary of the method: as §2
[31] = organism: Homo sapiens; assay: Effective concentration to stimulate beta-glucuronidase release from human polymorphonuclear cells (PMN) (n=5); type: functional; summary of the method: as §2
[32] = Selectivity of peptide was determined from antilog[pD2(fetal artery)-pD2 (PMN enzyme release)] (n=35); type: functional; summary of the method: as §3
[33] = as §5; summary of the method: as §4
[34] = organism: Homo sapiens; assay: Log potency ratio [pD2(C5a)-pD2(peptide)] was determined for human polymorphonuclear cells (PMN) (n=4); type: functional; summary of the method: as §2
[35] = organism: Homo sapiens; assay: Selectivity of peptide was determined from antilog[pD2(fetal artery)-pD2 (PMN enzyme release)] (n=10); type: functional; summary of the method: as §3
[36] = organism: Homo sapiens; assay: Effective concentration to stimulate beta-glucuronidase release from human polymorphonuclear cells (PMN) (n=3); type: functional; summary of the method: as §2

## CSCC[C@H](NC(=O)[C@@H]1CCCN1C(=O)[C@H](CCCCN)NC(=O)[C@H](Cc1ccccc1)NC(=O)[C@H](CO)NC(=O)[C@H](Cc1ccc(O)cc1)NC(=O)CCCCCNC(=O)[C@H](Cc1c[nH]c2ccccc12)NC(=O)[C@@H](N)CC(=O)O)C(=O)N1CCC[C@H]1C(=O)N[C@@H](CC(C)C)C(=O)N[C@H](C)C(=O)N[C@@H](CCCN=C(N)N)C(=O)O
[1]
  Potency: 8.5%
[2]
  pD2: 6.96
[3]
  pD2: 5.14
[4]
  Mean log concentration ratio: 2.3
[5]
  Potency: 0.5%
[6]
  C5a max: 173%
[7]
  Selectivity: 66
[8]
  Mean log concentration ratio: 0.91

## CSCC[C@H](NC(=O)[C@@H]1CCCN1C(=O)[C@H](CCCCN)NC(=O)[C@H](Cc1ccccc1)NC(=O)[C@H](CO)NC(=O)[C@H](Cc1ccc(O)cc1)NC(C)=O)C(=O)N1CCC[C@H]1C(=O)N[C@@H](CC(C)C)C(=O)N[C@H](C)C(=O)N[C@@H](CCCN=C(N)N)C(=O)O
[1]
  Potency: 9.6%
[2]
  pD2: 6.98
[3]
  pD2: 5.03
[4]
  Mean log concentration ratio: 2.44
[5]
  Potency: 0.4%
[6]
  C5a max: 148%
[9]
  Selectivity: 89
[8]
  Mean log concentration ratio: 0.74

## CSCC[C@H](NC(=O)[C@@H]1CCCN1C(=O)[C@H](CCCCN)NC(=O)[C@H](Cc1ccccc1)NC(=O)[C@H](CO)NC(=O)[C@H](Cc1ccc(O)cc1)NC(=O)CCCCCNC(=O)[C@@H](N)CCCCN)C(=O)N1CCC[C@H]1C(=O)N[C@@H](CC(C)C)C(=O)N[C@H](C)C(=O)N[C@@H](CCCN=C(N)N)C(=O)O [listing 1 of 2 here]
[1]
  Potency: 14%
[2]
  pD2: 7.14
[10]
  pD2: 5.37
[11]
  Mean log concentration ratio: 1.93
[12]
  Potency: 1.2%
[13]
  C5a max: 145%
[14]
  Selectivity: 59
[8]
  Mean log concentration ratio: 0.84

## CSCC[C@H](NC(=O)[C@H](CC(=O)O)NC(=O)[C@H](CCCCN)NC(=O)[C@H](Cc1ccccc1)NC(=O)[C@H](CO)NC(=O)[C@@H](N)Cc1ccc(O)cc1)C(=O)N1CCC[C@H]1C(=O)N[C@@H](CC(C)C)C(=O)N[C@H](C)C(=O)N[C@@H](CCCN=C(N)N)C(=O)O
[15]
  EC50: 0.5 µM
[1]
  Potency: 2.2%
[16]
  Selectivity: 151
[2]
  pD2: 6.32
[17]
  Mean log concentration ratio: 3.35
[18]
  Potency: 0.04%
[19]
  IC50: 3.7 µM
[20]
  Mean log concentration ratio: 4.13
[21]
  EC50: 72 µM
[22]
  pD2: 4.14
[23]
  C5a affinity: 0.007%
[24]
  C5a max: 174%
[8]
  Mean log concentration ratio: 1.66
[25]
  Ratio: 19

## CSCC[C@H](NC(=O)[C@H](CC(=O)O)NC(=O)[C@H](CCCCN)NC(=O)[C@H](Cc1ccccc1)NC(=O)[C@H](CO)NC(=O)[C@@H](N)Cc1ccc(O)cc1)C(=O)N[C@@H](CCC(N)=O)C(=O)N[C@@H](CC(C)C)C(=O)NCC(=O)N[C@@H](CCCN=C(N)N)C(=O)O (H-YSFKDMQLGR-OH)
[15]
  EC50: 9.6 µM
[1]
  Potency: 0.1%
[2]
  pD2: 4.96
[26]
  Mean log concentration ratio: 3.42
[27]
  Potency: 0.04%
[28]
  IC50: 1.3 µM
[29]
  pD2: 4.04
[23]
  C5a affinity: 0.022%
[30]
  C5a max: 87%
[31]
  EC50: 92 µM
[32]
  Selectivity: 8.3
[33]
  Ratio: 72
[8]
  Mean log concentration ratio: 3

## CSCC[C@H](NC(=O)[C@@H]1CCCN1C(=O)[C@H](CCCCN)NC(=O)[C@H](Cc1ccccc1)NC(=O)[C@H](CO)NC(=O)[C@H](Cc1ccc(O)cc1)NC(=O)CCCCCN)C(=O)N1CCC[C@H]1C(=O)N[C@@H](CC(C)C)C(=O)N[C@H](C)C(=O)N[C@@H](CCCN=C(N)N)C(=O)O
[1]
  Potency: 16%
[2]
  pD2: 7.16
[3]
  pD2: 5.51
[5]
  Potency: 1.2%
[20]
  Mean log concentration ratio: 4.33
[34]
  Mean log concentration ratio: 1.9
[23]
  C5a affinity: 0.005%
[6]
  C5a max: 180%
[35]
  Selectivity: 45
[8]
  Mean log concentration ratio: 0.79
[25]
  Ratio: 0.6

## CSCC[C@H](NC(=O)[C@@H]1CCCN1C(=O)[C@H](CCCCN)NC(=O)[C@H](Cc1ccccc1)NC(=O)[C@H](CO)NC(=O)[C@H](Cc1ccc(O)cc1)NC(=O)CCCCCNC(=O)[C@@H](N)CCCCN)C(=O)N1CCC[C@H]1C(=O)N[C@@H](CC(C)C)C(=O)N[C@H](C)C(=O)N[C@@H](CCCN=C(N)N)C(=O)O [listing 2 of 2 here]
[15]
  EC50: 0.09 µM
[36]
  EC50: 4.3 µM
